In article PMC11638873 (Molecular Therapy, 2024):
Where “and” joins values, the source holds several entries; their conditions need not be identical. Equal values may be shown once.

Experiments:
[1] = system: human liver microsomes (CYP, UGT); experiment: In vitro metabolism on human liver microsomes; type: in vitro ADME; settings: for glucuronate metabolite detection after HLM incubation: with cofactors for UGT activity
In short: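 Test compound (1 mM) incubated at 37 °C with pooled HLMs from 50 donors of both sexes (20 mg protein/mL). Buffer was 100 mM potassium phosphate or 100 mM Tris-HCl, pH 7.4, each with 20 mM NADPH. Reactions stopped with acetonitrile at 0, 5, 30 and 60 min; supernatant analysed by HPLC-MS. % remaining vs 0 min; mean ± SEM; one-way ANOVA vs time 0.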

[2] = Biodistribution study after single oral dose in wild-type C57BL/6 mice; type: in vivo, mouse; settings: 60 mg/kg single oral dose
[3] = cited from earlier work
[4] = type: in vivo, mouse; settings: 60 mg/kg daily oral
In short: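 Homozygous G542X mice were dosed orally once daily from P21 for 15 days. Controls were 3 WT and 3 mutant mice given water. Afterwards, isolated tissues from each group were stained with hematoxylin and eosin to check for tissue damage.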

[5] = system: CFTR (G542X nonsense mutation); type: in vivo, mouse; settings: 60 mg/kg daily oral, 15 days
In short: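 G542X homozygous mice (n = 5, genotyped by allele-specific PCR) gavaged daily from P21 for 15 days; 3 WT and 3 mutant mice given water as vehicle. Lung RNA (20–25 mg tissue) for real-time RT-PCR. Lung protein (40 mg tissue, RIPA plus 1% protease inhibitors, Bradford) for western blot, normalized to tubulin and negative control. Triplicate per mouse; mean ± SEM; two-way ANOVA vs untreated mutant.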

[6] = system: premature termination codons (PTCs) / natural termination codons (NTCs); settings: cited from earlier work

metabolic consumption after HLM incubation ([1]; after 60 min, HLM condition not specified) [%]	SMILES	glucuronate metabolite detection after HLM incubation [1]	last detection in lungs [2] [h]	concentration in kidneys (individual mice) ([2]; 45 min, found in two mice)	concentration in pancreas ([2]; 45 min to 2 h)	average plasma concentration ([2]; 24 h) [g/mL]	tolerability in vivo [3]	tissue damage after chronic administration (H&E staining) ([4]; 15 days)	tolerability of oral treatment for 2 weeks ([4]; CFTR G542X/G542X mice)	lung CFTR mRNA expression (real-time RT-PCR) ([5]; CFTR G542X/G542X mice, vs untreated mutant)	CFTR detection in lung sections (IHC), apical membranes of pulmonary ducts ([5]; mouse M2)	specificity for PTCs [6]	metabolic stability in HLM compared to PTC124 ([1]; CYP, UGT and other liver microsome enzymes)	consumption after HLM incubation ([1]; after 60 min, CYP-DPBS condition) [%]	consumption after HLM incubation ([1]; after 60 min, CYP-Tris condition) [%]	consumption after HLM incubation ([1]; after 60 min, CYP/UGT-DPBS condition) [%]	consumption after HLM incubation ([1]; after 60 min, CYP/UGT-Tris condition) [%]
46.25	O=C(O)c1cccc(-c2noc(-c3ccccc3F)n2)c1 [PTC124, reference compound]	glucuronate derivative was the primary metabolite detected															
	CC(=O)Nc1noc(C)n1 [NV848, N-(5-methyl-1,2,4-oxadiazol-3-yl)acetamide]	no glucuronate metabolites were detected	2	145 ng/g and 794 ng/g	stable concentrations from 45 min to 2 h	0.06	good tolerability in vivo	no signs of tissue damage	well tolerated in mice and did not cause toxicity	increase in CFTR mRNA expression	intensity similar to CFTR^WT	specificity for PTCs without interfering with NTCs	higher metabolic stability compared to PTC124	14.62	5.27	5.65	13.04
